Active and inactive are the calls of the source. The calls are words filed in the database; no cut-off is given here.

The results in this text go back to ChEMBL document CHEMBL4354819, “Discovery of Novel Small Molecule Dual Inhibitors Targeting Toll-Like Receptors 7 and 8” (J Med Chem, 2019).

In assay [1] the test system is THP-1. In words: Inhibition of IFN mediated immune response in human THP1 cells assessed as inhibition of G3-YSD-induced cGAS signalling pathway at 20 uM incubated for 16 hrs by luciferase assay. Type of assay: functional, cell-based. The method, boiled down:
(§1)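 THP1-Dual monocytes carrying Lucia luciferase and SEAP reporters were stimulated with 3p-hpRNA (RIG-I agonist) or Y-form dsDNA G3-YSD (cGAS agonist), with or without compound. Secreted Lucia luciferase luminescence was measured as the type I IFN read-out. Mean ± s.d., n = 3 independent experiments.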

Assay [2] has as its target T1, Toll-like receptor 7 (Homo sapiens) (UniProt Q9NYK1).
T1 sequence (whole entry): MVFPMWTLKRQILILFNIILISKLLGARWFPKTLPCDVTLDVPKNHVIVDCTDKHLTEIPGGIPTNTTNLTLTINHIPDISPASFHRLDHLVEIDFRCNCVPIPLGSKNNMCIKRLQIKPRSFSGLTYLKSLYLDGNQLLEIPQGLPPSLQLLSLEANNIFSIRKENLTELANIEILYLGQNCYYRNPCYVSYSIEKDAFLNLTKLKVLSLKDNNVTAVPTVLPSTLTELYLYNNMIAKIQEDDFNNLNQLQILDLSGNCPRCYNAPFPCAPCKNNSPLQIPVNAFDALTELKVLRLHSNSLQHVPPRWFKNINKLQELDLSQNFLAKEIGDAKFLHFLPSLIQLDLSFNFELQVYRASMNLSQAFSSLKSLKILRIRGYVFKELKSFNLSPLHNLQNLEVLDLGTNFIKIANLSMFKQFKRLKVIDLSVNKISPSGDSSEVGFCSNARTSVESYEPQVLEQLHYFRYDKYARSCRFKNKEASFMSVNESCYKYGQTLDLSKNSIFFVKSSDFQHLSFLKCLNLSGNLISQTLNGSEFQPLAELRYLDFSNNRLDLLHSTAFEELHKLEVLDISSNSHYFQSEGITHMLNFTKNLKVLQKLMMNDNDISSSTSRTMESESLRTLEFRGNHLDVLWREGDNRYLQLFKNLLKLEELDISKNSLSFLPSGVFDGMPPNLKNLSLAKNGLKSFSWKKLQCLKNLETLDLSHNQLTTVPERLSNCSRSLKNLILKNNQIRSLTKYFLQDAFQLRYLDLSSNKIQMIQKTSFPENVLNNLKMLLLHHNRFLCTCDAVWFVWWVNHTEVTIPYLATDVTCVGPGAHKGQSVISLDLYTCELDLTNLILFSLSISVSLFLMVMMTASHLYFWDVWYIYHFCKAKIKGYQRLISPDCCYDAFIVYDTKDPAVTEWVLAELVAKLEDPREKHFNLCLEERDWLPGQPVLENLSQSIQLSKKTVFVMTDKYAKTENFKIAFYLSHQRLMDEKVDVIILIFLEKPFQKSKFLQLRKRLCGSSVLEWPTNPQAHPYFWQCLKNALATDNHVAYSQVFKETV
As to the kind of experiment: Inhibition of human TLR7 expressed in HEK293 cells assessed as reduction in R848-induced NFkappaB production incubated for 16 hrs by quanti-blue SEAP assay. Type of assay: cell-based. The method, boiled down: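 HEK 293-Blue cells stably expressing hTLR7 or hTLR8 with an inducible SEAP reporter were incubated 16 h with compound under 1 µg/mL R848 stimulation. SEAP was read at 620 nm. Data were normalized to the R848 control, and IC50 was taken from concentration-response curves. […] Mean ± s.d., n = 3 independent experiments.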

The subject of assay [3] is THP-1. In words: Inhibition of IFN mediated immune response in human THP1 cells assessed as inhibition of 3p-hpRNA-induced RIG1 signalling pathway at 5 to 20 uM incubated for 16 hrs by luciferase assay. Type of assay: functional, cell-based. In outline:
as §1

`O=[N+]([O-])c1c(I)cccc1Oc1ccc(-c2nnco2)cc1`: the inhibition entry in the assay with THP-1 [1] was “Active”.
Regarding `O=C(Nc1ccc(Oc2cc(C(F)(F)F)cc(C(F)(F)F)c2)cc1)c1c(F)cccc1Cl`, the inhibition result in assay [2] is “Dose-dependent effect”.
Take `O=C(Nc1ccc(Oc2cncc(C(F)(F)F)c2)cc1)c1c(F)cccc1Cl`: the inhibition result in the assay with THP-1 [3] was “Active”.
